Measurements reported in ChEMBL document CHEMBL3526048, “In vitro metabolism of rivoglitazone, a novel peroxisome proliferator-activated receptor γ agonist, in rat, monkey, and human liver microsomes and freshly isolated hepatocytes” (Drug Metab Dispos, 2011).

Tests used:
Assay type in all cases: ADME
[1] = target: T1, UDP-glucuronosyltransferase 1A7 (Homo sapiens, UniProt Q9HAW7); test: (§1) Activity of human UGT1A7 expressed in microsomes isolated from baculovirus infected insect cell assessed as enzyme-mediated (2S,3S,4S,5R,6R)-6-((1-carboxy-2-(4-((6-methoxy-1-methyl-1H-benzo[d]imidazol-2-yl)methoxy)phenyl)ethylthio)carbonylamino)-3,4,5-trihydroxytetrahydro-2H-pyran-2-carboxylic acid formation at 20 uM after 4 hrs by radio-HPLC/LC-MS/MS analysis in presence of UDPGA
T1 sequence (Q9HAW7 whole entry): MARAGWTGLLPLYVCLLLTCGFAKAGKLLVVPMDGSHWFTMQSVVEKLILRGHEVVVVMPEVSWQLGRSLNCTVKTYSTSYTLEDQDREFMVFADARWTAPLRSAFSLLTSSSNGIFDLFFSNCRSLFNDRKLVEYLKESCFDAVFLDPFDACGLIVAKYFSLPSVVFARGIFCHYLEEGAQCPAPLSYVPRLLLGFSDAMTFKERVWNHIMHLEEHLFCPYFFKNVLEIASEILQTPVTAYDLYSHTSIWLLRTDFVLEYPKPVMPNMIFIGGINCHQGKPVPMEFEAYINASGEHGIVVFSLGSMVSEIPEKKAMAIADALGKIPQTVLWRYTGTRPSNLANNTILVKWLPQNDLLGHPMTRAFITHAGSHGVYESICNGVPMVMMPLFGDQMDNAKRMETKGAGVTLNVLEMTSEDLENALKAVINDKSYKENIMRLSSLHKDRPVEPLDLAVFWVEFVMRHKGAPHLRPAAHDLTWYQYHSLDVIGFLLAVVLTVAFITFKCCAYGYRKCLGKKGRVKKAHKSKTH

Cytochrome P450 2C19 = Cytochrome P450 2C19 (Homo sapiens, UniProt P33261); test: Activity of human CYP2C19 expressed in microsomes isolated from baculovirus infected insect cell assessed as enzyme-mediated 2-mercapto-3-(4-((6-methoxy-1-methyl-1H-benzo[d]imidazol-2-yl)methoxy)phenyl)propanoic acid formation at 20 uM after 2 hrs by radio-HPLC/LC-MS/MS analysis in presence of NADPH-generating system
How it was run: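 Baculovirus/insect-cell microsomes expressing single human CYPs, 1 mg/ml protein, with 50 mM potassium phosphate (pH 7.4) or 100 mM Tris-HCl (pH 7.5). NADPH-generating system: 2 mM NADP⁺, 20 mM glucose 6-phosphate, 2 units/ml G6PDH, 10 mM MgCl₂. [¹⁴C]rivoglitazone at 20 μM, 2 h at 37°C with shaking. Control used insect-cell control supersomes. Stopped with acetonitrile; supernatant concentrated under nitrogen; metabolites analysed by radio-HPLC, LC-MS and LC-MS/MS.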

[2] = target: T2, UDP-glucuronosyltransferase 1A1 (Homo sapiens, UniProt P22309); test: Activity of human UGT1A1 expressed in microsomes isolated from baculovirus infected insect cell assessed as enzyme-mediated (2S,3S,4S,5R,6R)-3,4,5-trihydroxy-6-(5-(4-((6-methoxy-1-methyl-1H-benzo[d]imidazol-2-yl)methoxy)benzyl)-2,4-dioxothiazolidin-3-yl)tetrahydro-2H-pyran-2-carboxylic acid formation at 20 uM after 4 hrs by radio-HPLC/LC-MS/MS analysis in presence of UDPGA
T2 sequence (P22309 whole entry): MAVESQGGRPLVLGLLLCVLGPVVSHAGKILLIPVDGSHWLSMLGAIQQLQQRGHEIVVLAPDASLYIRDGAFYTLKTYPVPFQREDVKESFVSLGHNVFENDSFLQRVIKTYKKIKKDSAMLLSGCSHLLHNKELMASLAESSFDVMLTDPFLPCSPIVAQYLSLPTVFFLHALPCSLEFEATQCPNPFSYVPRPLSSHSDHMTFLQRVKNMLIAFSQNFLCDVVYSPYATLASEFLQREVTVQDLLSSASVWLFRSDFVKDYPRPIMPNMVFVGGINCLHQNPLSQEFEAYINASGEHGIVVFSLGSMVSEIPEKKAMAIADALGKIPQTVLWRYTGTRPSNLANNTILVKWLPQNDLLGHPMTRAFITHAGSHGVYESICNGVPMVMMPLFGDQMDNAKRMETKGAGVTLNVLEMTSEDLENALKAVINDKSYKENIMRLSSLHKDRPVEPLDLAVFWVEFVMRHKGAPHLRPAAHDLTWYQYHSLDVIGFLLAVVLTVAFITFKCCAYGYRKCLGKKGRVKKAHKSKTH
How it was run: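 Alamethicin (50 μg/mg protein, 15 min on ice) pretreated expressed human UGT microsomes (1 mg/ml protein) from baculovirus-infected insect cells. Incubation with [¹⁴C]rivoglitazone (20 μM) in 100 mM Tris-HCl (pH 7.5) with 10 mM MgCl₂, started by 5 mM UDPGA, 4 h at 37°C with shaking. UGT insect-cell control supersomes were run alongside. Acetonitrile stop, concentrated supernatant analysed by radio-HPLC, LC-MS and LC-MS/MS.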

[3] = target: T3, UDP-glucuronosyltransferase 2B7 (Homo sapiens, UniProt P16662); test: Activity of human UGT2B7 expressed in microsomes isolated from baculovirus infected insect cell assessed as enzyme-mediated 2-amino-3-((1-carboxy-2-(4-((6-methoxy-1-methyl-1H-benzo[d]imidazol-2-yl)methoxy)phenyl)ethyl)disulfanyl)propanoic acid formation at 20 uM after 4 hrs by radio-HPLC/LC-MS/MS analysis in presence of UDPGA and UDPGA/SAM
T3 sequence (P16662 whole entry): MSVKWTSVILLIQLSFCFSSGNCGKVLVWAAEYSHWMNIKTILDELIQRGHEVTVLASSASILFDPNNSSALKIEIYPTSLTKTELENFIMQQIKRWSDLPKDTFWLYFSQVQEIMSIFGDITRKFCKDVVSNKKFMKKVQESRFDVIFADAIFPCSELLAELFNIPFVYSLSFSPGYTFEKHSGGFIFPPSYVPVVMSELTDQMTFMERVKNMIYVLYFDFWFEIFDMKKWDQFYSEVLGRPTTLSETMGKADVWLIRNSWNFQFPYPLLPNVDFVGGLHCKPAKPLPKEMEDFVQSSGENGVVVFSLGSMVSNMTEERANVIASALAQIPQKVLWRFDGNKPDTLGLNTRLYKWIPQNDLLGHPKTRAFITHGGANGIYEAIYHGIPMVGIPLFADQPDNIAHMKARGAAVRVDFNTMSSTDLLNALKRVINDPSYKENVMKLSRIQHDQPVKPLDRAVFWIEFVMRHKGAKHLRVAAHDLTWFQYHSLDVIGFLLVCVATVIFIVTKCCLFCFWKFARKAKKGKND

[4] = target: T4, UDP-glucuronosyltransferase 1A3 (Homo sapiens, UniProt P35503); test: as §1, with “UGT1A3” for “UGT1A7”, “NADPH-generating system/SAM” for “UDPGA”
T4 sequence (P35503 whole entry): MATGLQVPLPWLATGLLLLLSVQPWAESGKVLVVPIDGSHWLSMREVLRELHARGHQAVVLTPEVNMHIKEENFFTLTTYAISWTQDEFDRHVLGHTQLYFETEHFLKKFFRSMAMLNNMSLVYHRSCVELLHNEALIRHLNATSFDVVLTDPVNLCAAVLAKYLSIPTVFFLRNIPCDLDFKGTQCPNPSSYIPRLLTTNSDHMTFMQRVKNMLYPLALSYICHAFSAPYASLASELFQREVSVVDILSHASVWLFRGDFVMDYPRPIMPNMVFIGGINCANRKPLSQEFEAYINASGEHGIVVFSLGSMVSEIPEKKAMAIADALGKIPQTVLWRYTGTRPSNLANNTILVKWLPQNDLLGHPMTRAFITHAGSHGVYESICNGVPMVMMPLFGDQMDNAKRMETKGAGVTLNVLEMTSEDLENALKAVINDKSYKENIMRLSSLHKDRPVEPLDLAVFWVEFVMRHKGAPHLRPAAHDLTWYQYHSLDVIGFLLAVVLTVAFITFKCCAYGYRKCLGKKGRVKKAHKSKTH

Cytochrome P450 2C19, sequence (P33261 whole entry): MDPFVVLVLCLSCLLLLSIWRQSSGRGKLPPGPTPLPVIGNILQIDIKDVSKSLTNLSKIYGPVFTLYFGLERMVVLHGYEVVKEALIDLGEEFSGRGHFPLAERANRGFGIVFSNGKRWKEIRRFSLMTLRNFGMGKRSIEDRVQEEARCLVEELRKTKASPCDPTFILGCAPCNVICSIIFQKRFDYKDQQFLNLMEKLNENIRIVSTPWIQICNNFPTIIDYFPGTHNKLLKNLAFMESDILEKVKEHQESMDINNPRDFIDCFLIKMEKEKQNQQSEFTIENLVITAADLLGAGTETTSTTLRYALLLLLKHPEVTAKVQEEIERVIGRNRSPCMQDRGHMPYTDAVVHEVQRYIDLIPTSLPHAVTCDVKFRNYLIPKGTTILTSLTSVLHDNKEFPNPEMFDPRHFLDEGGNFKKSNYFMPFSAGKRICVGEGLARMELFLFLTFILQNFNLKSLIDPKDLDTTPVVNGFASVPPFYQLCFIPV

Drug metabolism [1]: metabolite_not_detected
Drug metabolism (Cytochrome P450 2C19): metabolite_detected
Drug metabolism [2]: metabolite_not_detected
Drug metabolism [3]: metabolite_not_detected
Drug metabolism [4]: metabolite_detected
SMILES: COc1ccc2nc(COc3ccc(C[14CH]4SC(=O)NC4=O)cc3)n(C)c2c1.Cl (racemic)
